Measurements published in paper PMC6720533 (Biomolecules & Therapeutics, 2019).

Assays:
[1] = system: Jurkat cells; experiment: WST-1 metabolic activity assay; assay type: cell-based; details: Homo sapiens, 72 h, read-out: metabolic activity
Outline: (§1)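 Test compound came from a 10 mM DMSO stock. Cells were seeded at 5×10^4/well in triplicate with 5 or 10 μM final compound; controls got matched DMSO. After 72 h at 37°C, 5% CO2, WST-1 was added for a further 3 h. Absorbance was read at 450 nm (reference 620 nm), and metabolic activity given as % of DMSO control.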

[2] = system: SEM cells; experiment: WST-1 metabolic activity assay; assay type: cell-based; details: Homo sapiens, 72 h, read-out: metabolic activity
Outline: as §1

[3] = system: RS4;11 cells; experiment: WST-1 metabolic activity assay; assay type: cell-based; details: Homo sapiens, RS4-11, 72 h, read-out: metabolic activity
Outline: as §1

[4] = system: CEM cells; experiment: WST-1 metabolic activity assay; assay type: cell-based; details: Homo sapiens, CCRF-CEM, 72 h, read-out: metabolic activity
Outline: as §1

[5] = biological target: recombinant human CK2α1 (Homo sapiens, UniProt P68400); experiment: CK2 kinase activity assay; assay type: biochemical; details: 10 μM ATP, 60 min
Outline: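 Recombinant human CK2α1 (50 ng) was incubated with 2.5 μg CK2α1 substrate, 10 μM ATP, and test compound, reference inhibitor or DMSO for 60 min at room temperature. ADP-Glo reagent stopped the reaction and depleted remaining ATP. Detection reagent then converted ADP to ATP for luciferase/luciferin luminescence, which tracks the ADP formed as the measure of kinase activity.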

recombinant human CK2α1, sequence (P68400 whole entry): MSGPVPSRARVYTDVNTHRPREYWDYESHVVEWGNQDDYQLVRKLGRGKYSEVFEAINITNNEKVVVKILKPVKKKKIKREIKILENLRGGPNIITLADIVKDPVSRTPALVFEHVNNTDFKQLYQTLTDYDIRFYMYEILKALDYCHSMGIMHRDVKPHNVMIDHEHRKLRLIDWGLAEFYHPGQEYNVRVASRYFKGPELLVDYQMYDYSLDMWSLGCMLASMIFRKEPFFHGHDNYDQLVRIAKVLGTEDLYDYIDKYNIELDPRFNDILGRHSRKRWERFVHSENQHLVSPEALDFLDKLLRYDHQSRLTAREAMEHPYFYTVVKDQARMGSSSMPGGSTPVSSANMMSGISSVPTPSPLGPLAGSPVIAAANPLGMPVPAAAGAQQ

Row | CK2 enzyme activity ([5]; 0.1 μM) | CK2 enzyme activity compared to DMSO (100%) ([5]; 1 μM) | Structure (SMILES) | viability at 5 µM [1] | viability at 10 µM [1] | activity at 5 µM [2] | activity at 10 µM [2] | activity at 5 µM [3] | activity at 10 µM [3] | viability at 5 µM [4] | viability at 10 µM [4]
1 | – | – | Cc1ccc2cc(-c3ccccc3)nc(N)c2c1 [FX-43, 7-Methyl-3-phenylisoquinolin-1-amine] | 107% | 104% | 94.7% | 94.3% | – | – | – | –
2 | – | – | O=c1c2cc(Cl)ccc2nc2n1Cc1ccccc1-2 [FX-3, 8-Chloroisoindolo[1,2-b]quinazolin-10(12H)-one] | 57.9% | 77% | 32% | 26.7% | 73.8% | 40.2% | 76.2% | 86%
3 | – | – | COc1ccc2c(N)nc(-c3ccccc3)cc2c1 [FX-42, 6-Methoxy-3-phenylisoquinolin-1-amine] | 88.4% | 32.4% | 66.7% | 24.5% | – | – | – | –
4 | – | – | Cc1ccc2c(=O)n3c(nc2c1)-c1ccc(F)cc1C3 [FX-5, 2-Fluoro-7-methylisoindolo[1,2-b]quinazolin-10(12H)-one] | 94% | 96.5% | 91.7% | 74.7% | 91.4% | 86.7% | 101% | 95%
5 | – | – | CC(=O)c1ccc2c(=O)n3c(nc2c1)-c1ccccc1C3 [FX-1, 7-Acetylisoindolo[1,2-b]quinazolin-10(12H)-one] | 93.4% | 68.5 ± 14.8% | 107% | 97.7% | 99.3% | 94.4% | 87.1% | 83.9%
6 | – | – | O=c1c2ccccc2nc2n1Cc1cc(F)ccc1-2 [FX-6, 2-Fluoroisoindolo[1,2-b]quinazolin-10(12H)-one] | 105% | 97.5% | 72.1% | 51.4% | 76.6% | 67.1% | 93.2% | 107%
7 | – | – | Cc1cc(C)c2nc3n(c(=O)c2c1)Cc1ccccc1-3 [FX-8, 6,8-Dimethylisoindolo[1,2-b]quinazolin-10(12H)-one] | 95.2% | 92.5% | 23.3% | 14.5% | 61.5% | 55.8% | 97% | 85%
8 | Reduction of CK2 enzyme activity | 3.4 ± 0.3% | O=C(O)c1ccc2c(c1)nc(Nc1cccc(Cl)c1)c1ccncc12 [CX-4945, reference compound] | – | – | – | – | – | – | – | –
9 | – | – | Cc1ccc2c(=O)n3c(nc2c1)-c1ccccc1C3 [FX-4, 7-Methylisoindolo[1,2-b]quinazolin-10(12H)-one] | 90.4% | 86.6% | 96.8% | 64.9% | 91.2% | 85.9% | 102% | 90.6%
10 | – | – | O=c1c2ccc(F)cc2nc2n1Cc1ccccc1-2 [FX-2, 7-Fluoroisoindolo[1,2-b]quinazolin-10(12H)-one] | 81.3% | 54.3% | 100% | 69.8% | 97.3% | 79.8% | 86.3% | 77.2%
11 | – | – | Cc1ccc2nc3n(c(=O)c2c1)Cc1ccccc1-3 [FX-7, 8-Methylisoindolo[1,2-b]quinazolin-10(12H)-one] | 91.4% | 84.3% | 52.1% | 25.2% | 61.3% | 49.4% | 96.1% | 85%
